ChEMBL document CHEMBL1153852, “Steroidal lactones as inhibitors of 17beta-hydroxysteroid dehydrogenase type 5: chemical synthesis, enzyme inhibitory activity, and assessment of estrogenic and androgenic activities” (Eur J Med Chem, 2009)
Active and inactive are the calls of the source. No cut-off for these calls is given here.

Columns and labels:
[1] = target: T1, 17-beta-hydroxysteroid dehydrogenase type 1 (Homo sapiens) (UniProt P14061); assay: Inhibition of human 17beta-HSD1 expressed in HEK293 cells assessed as enzyme-mediated transformation of [14C]-E1 in to [14C]-E2 at 1 uM; assay type: cell-based
T1 sequence (whole entry): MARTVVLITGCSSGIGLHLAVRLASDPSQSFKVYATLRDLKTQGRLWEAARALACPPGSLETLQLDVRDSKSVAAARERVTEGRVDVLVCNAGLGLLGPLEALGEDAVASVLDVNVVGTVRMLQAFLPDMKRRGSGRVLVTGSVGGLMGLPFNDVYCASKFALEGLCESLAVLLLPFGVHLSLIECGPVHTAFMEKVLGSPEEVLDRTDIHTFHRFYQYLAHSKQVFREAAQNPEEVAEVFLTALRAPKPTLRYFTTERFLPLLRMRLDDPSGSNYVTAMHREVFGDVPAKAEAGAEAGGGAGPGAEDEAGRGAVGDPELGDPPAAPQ

[2] = target: T2, Aldo-keto reductase family 1 member C3 (Homo sapiens) (UniProt P42330); assay: Inhibition of human 17beta-HSD5 expressed in HEK293 cells assessed as enzyme-mediated transformation of [14C]-4-androstene-3,17-dione in to [14C]-testosterone at 0.3 uM after 18 hrs; assay type: cell-based
T2 sequence (whole entry): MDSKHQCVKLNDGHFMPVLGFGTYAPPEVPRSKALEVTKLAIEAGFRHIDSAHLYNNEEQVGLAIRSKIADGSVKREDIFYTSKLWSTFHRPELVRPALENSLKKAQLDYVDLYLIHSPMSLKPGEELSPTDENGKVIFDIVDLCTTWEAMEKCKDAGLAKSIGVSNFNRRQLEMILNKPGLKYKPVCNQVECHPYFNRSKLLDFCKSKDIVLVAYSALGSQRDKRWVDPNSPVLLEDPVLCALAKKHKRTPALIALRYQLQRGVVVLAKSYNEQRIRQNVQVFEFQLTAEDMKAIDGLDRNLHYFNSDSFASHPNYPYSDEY
Outline: (§1)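 Intact HEK-293 cells stably over-expressing human 17β-HSD5, in freshly changed culture medium. [14C]-4-androstene-3,17-dione is added at 100 nM with inhibitor from an ethanolic solution; controls get ethanol only. After 18 h the conversion to [14C]-T is measured.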

[3] = target: T2, Aldo-keto reductase family 1 member C3 (Homo sapiens); assay: Inhibition of human 17beta-HSD5 expressed in HEK293 cells assessed as enzyme-mediated transformation of [14C]-4-androstene-3,17-dione in to [14C]-testosterone at 3 uM after 18 hrs; assay type: cell-based; outline: as §1
[4] = target: T3, 17-beta-hydroxysteroid dehydrogenase type 3 (Homo sapiens) (UniProt P37058); assay: Inhibition of human 17beta-HSD3 expressed in HEK293 cells assessed as enzyme-mediated transformation of [14C]-4-androstene-3,17-dione in to [14C]-testosterone at 1 uM; assay type: cell-based
T3 sequence (whole entry): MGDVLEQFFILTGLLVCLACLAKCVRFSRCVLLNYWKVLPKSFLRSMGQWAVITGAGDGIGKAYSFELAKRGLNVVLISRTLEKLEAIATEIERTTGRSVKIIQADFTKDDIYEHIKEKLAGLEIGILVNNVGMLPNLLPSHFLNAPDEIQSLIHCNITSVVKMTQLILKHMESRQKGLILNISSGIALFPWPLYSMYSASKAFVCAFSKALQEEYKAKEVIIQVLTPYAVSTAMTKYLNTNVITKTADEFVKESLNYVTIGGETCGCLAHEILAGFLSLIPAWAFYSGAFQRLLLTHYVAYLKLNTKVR

[5] = target: T1, 17-beta-hydroxysteroid dehydrogenase type 1 (Homo sapiens); assay: Inhibition of human 17beta-HSD1 expressed in HEK293 cells assessed as enzyme-mediated transformation of [14C]-E1 in to [14C]-E2 at 0.1 uM; assay type: cell-based
[6] = target: T4, Aldo-keto reductase family 1 member C3 (Homo sapiens, UniProt P42330); assay: Inhibition of human 17beta-HSD5 expressed in HEK293 cells assessed as enzyme-mediated transformation of [14C]-4-androstene-3,17-dione in to [14C]-testosterone after 18 hrs; assay type: cell-based
T4 sequence (P42330 whole entry): T2 sequence (whole entry)
Outline: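 Intact HEK-293 cells stably over-expressing human 17β-HSD5, in fresh culture medium. [14C]-4-androstene-3,17-dione 0.1 μM with inhibitor added in ethanol (ethanol alone as control), 18 h.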

[7] = target: T3, 17-beta-hydroxysteroid dehydrogenase type 3 (Homo sapiens); assay: Inhibition of human 17beta-HSD3 expressed in HEK293 cells assessed as enzyme-mediated transformation of [14C]-4-androstene-3,17-dione in to [14C]-testosterone at 0.1 uM; assay type: cell-based
Mus musculus [8] = species: Mus musculus; assay: Androgenic activity in mouse SC115 cells expressing androgen receptor assessed as DHT-induced cell proliferation at 0.1 uM after 10 days relative to DHT; assay type: functional, cell-based
Outline: (§2)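 SC115 Shionogi clone selected for DHT sensitivity, in MEM with 2% dextran-charcoal-treated FCS, seeded at 20,000 cells/well. After 24 h the medium is renewed and lactones added at 0.1 and 1, without DHT. Final ethanol is 0.01%. Cells are grown 10 days at 37 °C in 5% CO2, with medium changed every 3–4 days. DNA is measured by DABA fluorescence; DHT-stimulated growth is set to 100%.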

[9] = Antiandrogenic activity in mouse SC115 cells expressing androgen receptor assessed as inhibition of DHT-induced cell proliferation at 1 uM after 10 days relative to DHT; assay type: functional; conditions: 240 h
Outline: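 SC115 Shionogi clone chosen for high DHT sensitivity; plated at 20,000 cells/well in MEM with 2% dextran-coated charcoal-treated FCS. After 24 h, medium changed and compound (0.1 or 1 μM) added with 0.3 nM DHT; ethanol 0.01% final. 10 days at 37 °C, medium changed every 3–4 days. Growth read as DNA content (DABA fluorescence); DHT-stimulated growth set to 100%; triplicates, mean ± SEM.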

Mus musculus [10] = species: Mus musculus; assay: Androgenic activity in mouse SC115 cells expressing androgen receptor assessed as DHT-induced cell proliferation at 1 uM after 10 days relative to DHT; assay type: functional, cell-based; outline: as §2
ZR-75-1 [11] = assay: Estrogenic activity in human ZR-75-1 cells expressing estrogen receptor assessed as estrogen-induced cell proliferation at 1 uM after 9 days relative to estrogen; assay type: functional
Outline: (§3)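 ZR-75-1 cells are resuspended in phenol red-free RPMI 1640 with 5% dextran-charcoal-treated FBS and seeded at 10,000 cells/well. After 3 days of adhesion, lactones from ethanol stocks are added alone or with E2 (0.1 nM). Cells grow 9 days at 37 °C in 5% CO2, with medium changed every 2–3 days. DNA is measured by DABA fluorescence; E2-induced growth is set to 100%.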

ZR-75-1 [12] = assay: Antiestrogenic activity in human ZR-75-1 cells expressing estrogen receptor assessed as inhibition of estrogen-induced cell proliferation at 0.1 nM after 9 days relative to estrogen; assay type: functional, cell-based
ZR-75-1 [13] = assay: Estrogenic activity in human ZR-75-1 cells expressing estrogen receptor assessed as estrogen-induced cell proliferation at 0.03 uM after 9 days relative to estrogen; assay type: functional, cell-based; outline: as §3

Compound: C[C@]12CC[C@@H]3c4ccccc4CC[C@H]3[C@@H]1CC[C@@]21CCCC(=O)O1
- inhibition [1]: 21%
- inhibition [2]: 93%
- inhibition [3]: 95%
- inhibition [4]: 64%
- inhibition [5]: 21%
- IC50 [6]: 10 nM
- inhibition [7]: 25%

Compound: CC(C)(O)C(=O)Nc1ccc([N+](=O)[O-])c(C(F)(F)F)c1 [HYDROXYFLUTAMIDE]
- Activity (Mus musculus [8]): inactive
- inhibition at 1 µM [9]: 94%
- Activity (Mus musculus [10]): inactive

Compound: CCCCN(C)C(=O)CCCCCCCCCC[C@@H]1Cc2cc(O)ccc2[C@H]2CC[C@]3(C)[C@@H](O)[C@H](Cl)C[C@H]3[C@H]12
- Activity (ZR-75-1 [11]): inactive
- Activity (ZR-75-1 [12]): Active
- Activity (ZR-75-1 [13]): inactive
